# Source: ChEMBL document CHEMBL4616681, “Discovery of 3-Pyridyl Isoindolin-1-one Derivatives as Potent, Selective, and Orally Active Aldosterone Synthase (CYP11B2) Inhibitors” (J Med Chem, 2020)
# Tests used:
# [1] = Intrinsic clearance in rat liver microsomes preincubated for 10 mins followed by NADPH regenerating system addition and measured up to 30 mins by LC/MS-MS analysis; assay type: ADME, Microsome
# Summary of the method: (§1)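 Liver microsomes at 0.5 mg protein/mL in 100 mM potassium phosphate, pH 7.4. Compound preincubated 10 min at 37 °C. Intrinsic clearance scaled using the well-stirred liver model.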
# [2] = Oral bioavailability in Wister-Han rat at 3 mg/kg administered as single dose by LC/MS-MS analysis; assay type: ADME, organism-based; settings: Wistar-Han, in vivo
# Summary of the method: (§2)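 Male Wistar-Han rats, single dose. IV 1 mg/kg, compound at 0.5 mg/mL in NMP:saline 30/70 (v/v). Oral 3 mg/kg, 0.25 mg/mL in 2% Klucel with 0.1% Polysorbate 80. Three rats per time point. Heparinized blood taken at eight (iv) or seven (po) time points, plasma stored at -20 °C. Plasma levels by LC/MS-MS. Non-compartmental analysis.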
# [3] = Plasma clearance in Wister-Han rat at 1 mg/kg, iv administered as single dose by LC/MS-MS analysis; assay type: ADME, organism-based; settings: Wistar-Han; summary of the method: as §2
# [4] = Solubility of the compound in phosphate buffer at pH 6.5 shaken for 2 hrs followed by overnight incubation; assay type: physicochemical
# Summary of the method: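 Lyophilisation solubility assay run in duplicate from 10 mM DMSO stock. DMSO evaporated and residue redissolved in 0.05 M phosphate, pH 6.5. Stirred 1 hr, shaken 2 hr, left overnight, then filtered. Filtrate and a 1/10 dilution analysed by HPLC-UV against a four-point calibration.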
# [5] = Permeability of the compound measured at 18 hrs by PAMPA; assay type: ADME; settings: read-out: permeability
# Summary of the method: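 PAMPA sandwich format. Donor: compound diluted to 150 μM (DMSO <2%) in 0.05 M MOPSO pH 6.5 with 0.5% glycocholic acid. Acceptor: 0.05 M MOPSO pH 6.5. Membrane of 10% egg lecithin with 0.5% cholesterol in dodecane. Donor measured at start; acceptor and donor measured at ~18 hr.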
# [6] = molecular target: T1, Cytochrome P450 11B2, mitochondrial (Homo sapiens, UniProt P19099); assay: Inhibition of human CYP11B2 expressed in human renal leiomyoblastoma cells harboring FDXR/FDX using 1-deoxycorticosterone as substrate by HTRF assay; assay type: cell-based
# T1 sequence (P19099 whole entry): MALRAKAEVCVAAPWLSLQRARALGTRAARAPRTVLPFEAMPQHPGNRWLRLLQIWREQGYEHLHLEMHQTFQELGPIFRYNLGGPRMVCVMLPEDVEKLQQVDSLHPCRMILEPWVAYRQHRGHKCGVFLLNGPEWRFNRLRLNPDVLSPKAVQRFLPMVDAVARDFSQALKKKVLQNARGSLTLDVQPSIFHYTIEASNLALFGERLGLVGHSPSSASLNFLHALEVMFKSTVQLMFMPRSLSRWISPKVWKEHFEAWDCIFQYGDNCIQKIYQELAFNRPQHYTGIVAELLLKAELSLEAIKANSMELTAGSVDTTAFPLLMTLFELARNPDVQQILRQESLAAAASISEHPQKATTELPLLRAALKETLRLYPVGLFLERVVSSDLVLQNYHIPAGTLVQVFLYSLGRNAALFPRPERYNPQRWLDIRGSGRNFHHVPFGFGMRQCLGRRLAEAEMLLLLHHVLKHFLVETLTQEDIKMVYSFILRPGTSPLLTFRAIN
# Summary of the method: (§3)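 Cells with endogenous FDXR/FDX and no detectable CYP11B activity, stably transfected (CMV promoter, neomycin selection, G-418 400 µg/mL) with CYP11B1 or CYP11B2 of the named species. Assayed in DMEM/F12 with 2.5% charcoal-treated FCS. Substrate 1 µM 11-deoxycorticosterone (B2) or 11-deoxycortisol (B1), 16 hr. Aldosterone or cortisol in supernatant measured by HTRF. IC50 from 4-parameter MMF fit; selectivity factor is the B1/B2 IC50 ratio.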
# [7] = Selectivity ratio of IC50 for cynomolgus monkey CYP11B1 expressed in human G401 cells to IC50 for cynomolgus monkey CYP11B2 expressed in human G401 cells; assay type: cell-based; summary of the method: as §3
# [8] = Selectivity ratio of IC50 for human CYP11B1 expressed in human renal leiomyoblastoma cells harboring FDXR/FDX to IC50 for human CYP11B2 expressed in human renal leiomyoblastoma cells harboring FDXR/FDX; assay type: cell-based; summary of the method: as §3
# [9] = Inhibition of cynomolgus monkey CYP11B2 expressed in human G401 cells using 1-deoxycorticosterone as substrate by HTRF assay; assay type: cell-based, Macaca fascicularis; settings: g-401; summary of the method: as §3
# [10] = AUC (0 to infinity) in Wister-Han rat at 3 mg/kg, po administered as single dose by LC/MS-MS analysis; assay type: ADME, organism-based; design: dose 3 mg/kg, route oral, time infinity; settings: Wistar-Han, in vivo; summary of the method: as §2
# [11] = molecular target: T2, Cytochrome P450 11B1, mitochondrial (Homo sapiens, UniProt P15538); assay: Inhibition of human CYP11B1 expressed in human renal leiomyoblastoma cells harboring FDXR/FDX using 1-deoxycortisol as substrate by HTRF assay; assay type: ADME, cell-based; summary of the method: as §3
# T2 sequence (P15538 whole entry): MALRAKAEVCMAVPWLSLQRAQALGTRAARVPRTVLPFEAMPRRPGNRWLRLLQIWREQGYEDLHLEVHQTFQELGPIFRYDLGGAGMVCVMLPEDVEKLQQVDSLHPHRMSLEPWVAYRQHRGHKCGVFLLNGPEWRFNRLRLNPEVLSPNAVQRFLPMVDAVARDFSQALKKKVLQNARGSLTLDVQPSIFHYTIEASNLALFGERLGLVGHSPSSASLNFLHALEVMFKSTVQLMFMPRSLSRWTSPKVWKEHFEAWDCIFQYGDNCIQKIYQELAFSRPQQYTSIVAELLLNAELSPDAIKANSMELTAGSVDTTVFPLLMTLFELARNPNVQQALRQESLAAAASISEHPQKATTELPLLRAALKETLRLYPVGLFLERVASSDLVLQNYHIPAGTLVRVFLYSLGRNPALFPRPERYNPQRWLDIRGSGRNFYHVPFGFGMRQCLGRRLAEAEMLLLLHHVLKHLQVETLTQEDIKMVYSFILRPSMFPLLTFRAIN
# [12] = Intrinsic clearance in human liver microsomes preincubated for 10 mins followed by NADPH regenerating system addition and measured up to 30 mins by LC/MS-MS analysis; assay type: ADME, Microsome; settings: read-out: CLH; summary of the method: as §1
# [13] = Octanol-water distribution coefficient, log D of the compound by carrier-mediated distribution system; assay type: physicochemical
# [14] = Intrinsic clearance in mouse liver microsomes preincubated for 10 mins followed by NADPH regenerating system addition and measured up to 30 mins by LC/MS-MS analysis; assay type: ADME, Microsome; summary of the method: as §1
SMILES,predicted hepatic clearance (CLH) [1] [mL/min/kg],bioavailability [2] [%],clearance [3] [mL/min/kg],solubility at 2 h [4] [µg/mL],Papp at 18 h [5] [×10⁻⁶ cm/s],IC50 [6] [nM],Ratio IC50 [7],Ratio IC50 [8],IC50 [9] [nM],AUC(0-inf) [10] [ng·h/mL],IC50 [11] [nM],predicted hepatic clearance [12] [mL/min/kg],logD [13],predicted hepatic clearance (CLH) [14] [mL/min/kg]
CCS(=O)(=O)N1CCC(c2cncc(N3C(=O)c4ccc(Cl)cc4C3(C)C)c2)CC1,35.1,87,29.7,39,4.01,3,430,106,0.4,1460,–,–,–,–
CCS(=O)(=O)N1CC2(CN(c3cncc(N4C(=O)c5ccc(Cl)cc5C4(C)C)c3)C2)C1,0.87,–,–,–,–,16,19700,855,1,–,–,–,–,–
CC1(C)c2cc(Cl)ccc2C(=O)N1c1cncc(OC2CN(C(=O)c3ncccc3Cl)C2)c1,–,58,3.1,20,3.32,5,1120,174,0.5,10800,–,–,–,–
CC(=O)N1CCC(Oc2cncc(N3C(=O)c4ccc(Cl)cc4C3(C)C)c2)CC1,–,–,–,–,–,4,225,61,2,–,–,–,–,–
CC(=O)N1CC2(C1)CN(c1cncc(N3C(=O)c4ccc(Cl)cc4C3(C)C)c1)C2,3.71,–,–,–,–,23,–,640,–,–,–,–,–,–
CC(=O)N1CC[C@H](Oc2cncc(N3C(=O)c4ccc(Cl)cc4C3(C)C)c2)C1,–,–,–,–,–,7,193,81,5,–,–,–,–,–
CC(=O)N[C@@H]1CCCc2c1cncc2N1CCc2cc(Cl)ccc2C1=O,< 20.2,–,–,–,–,54,–,73,–,–,3920,4.3,–,–
CC1(C)c2cc(Cl)ccc2C(=O)N1c1cncc(CNS(C)(=O)=O)c1,–,–,–,–,–,33,179,49,10,–,–,–,–,–
C[C@@H](NS(C)(=O)=O)c1cncc(N2C(=O)c3ccc(Cl)cc3C2(C)C)c1,–,–,–,–,–,8,93,71,4,–,–,–,–,–
Cc1cccnc1C(=O)NCc1cncc(N2C(=O)c3ccc(Cl)cc3C2(C)C)c1,–,–,–,–,–,9,191,89,–,–,–,–,–,–
CC1(C)c2cc(Cl)ccc2C(=O)N1c1cncc(N2CCN(S(C)(=O)=O)CC2)c1,16.8,54,16.6,91,6.03,2,170,146,0.2,1640,–,–,–,–
CC(=O)N1CC[C@@H](Oc2cncc(N3C(=O)c4ccc(Cl)cc4C3(C)C)c2)C1,–,–,–,–,–,11,643,113,7,–,–,–,–,–
CS(=O)(=O)N[C@@H]1CCCc2c1cncc2N1CCc2cc(Cl)ccc2C1=O,< 20.2,–,–,–,–,76,–,68,–,–,5150,< 3.5,–,–
CC(=O)N1CCN(c2cncc(N3C(=O)c4ccc(Cl)cc4C3(C)C)c2)CC1,17.7,–,–,–,–,9,236,80,3,–,–,–,–,–
O=C1c2ccc(Cl)cc2CCN1c1cccnc1,–,–,–,–,–,61,–,82,–,–,5000,< 3.5,2.25,< 20.2
CC(=O)NCc1cncc(N2C(=O)c3ccc(Cl)cc3C2(C)C)c1,–,–,–,–,–,59,333,47,14,–,–,–,–,–
CCC(=O)N[C@@H]1CCCc2c1cncc2N1CCc2cc(Cl)ccc2C1=O,< 20.2,–,–,–,–,119,–,–,–,–,3330,< 3.5,–,–
CC(=O)N1CCC(c2cncc(N3C(=O)c4ccc(Cl)cc4C3(C)C)c2)CC1,–,–,–,–,–,5,466,77,2,–,–,–,–,–
Cc1ccncc1C(=O)N1CC(Oc2cncc(N3C(=O)c4ccc(Cl)cc4C3(C)C)c2)C1,10.4,40,15.8,290,5.4,4,1770,553,0.9,1020,–,–,–,–
Cn1cc(C(=O)N2CC(Oc3cncc(N4C(=O)c5ccc(Cl)cc5C4(C)C)c3)C2)cn1,6.4,60,3.8,310,3.45,0.5,–,4160,–,7880,–,–,–,–
